# ChEMBL document CHEMBL1140161, “Structure-activity relationships in 1,4-benzodioxan-related compounds. 9. From 1,4-benzodioxane to 1,4-dioxane ring as a promising template of novel alpha1D-adrenoreceptor antagonists, 5-HT1A full agonists, and cytotoxic agents” (J Med Chem, 2008)
# Active and inactive are the calls of the source. No cut-off for these calls is given here.
# How the values were obtained:
# [1] = biological target: T1, Alpha-1D adrenergic receptor (Rattus norvegicus) (UniProt P23944); assay: Antagonist activity at Alpha-1D adrenoceptor in Wistar rat thoracic aorta assessed as inhibition of (-)-noradrenaline-induced contraction after 30 mins; assay type: functional, tissue-based
# T1 sequence (whole entry): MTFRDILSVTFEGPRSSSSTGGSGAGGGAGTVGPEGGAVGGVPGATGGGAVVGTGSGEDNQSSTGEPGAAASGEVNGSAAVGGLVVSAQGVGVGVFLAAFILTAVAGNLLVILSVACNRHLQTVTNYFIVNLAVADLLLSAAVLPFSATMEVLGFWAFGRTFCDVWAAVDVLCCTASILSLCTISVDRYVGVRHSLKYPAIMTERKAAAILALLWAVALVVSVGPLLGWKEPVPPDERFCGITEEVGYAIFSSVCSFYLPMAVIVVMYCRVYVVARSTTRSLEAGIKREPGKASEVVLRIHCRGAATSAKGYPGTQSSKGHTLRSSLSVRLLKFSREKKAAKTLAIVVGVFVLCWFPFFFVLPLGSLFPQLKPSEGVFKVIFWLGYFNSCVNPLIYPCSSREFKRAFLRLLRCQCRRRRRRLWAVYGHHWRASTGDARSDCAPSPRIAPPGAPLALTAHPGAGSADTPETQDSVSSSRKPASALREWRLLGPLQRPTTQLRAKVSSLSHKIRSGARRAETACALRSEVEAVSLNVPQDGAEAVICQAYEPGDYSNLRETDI
# [2] = biological target: T2, Alpha-1A adrenergic receptor (Rattus norvegicus) (UniProt P43140); assay: Antagonist activity at alpha1A adrenoceptor in Wistar rat prostatic vas deferens assessed as inhibition of (-)-noradrenaline-induced contraction after 30 mins; assay type: functional, tissue-based
# T2 sequence (whole entry): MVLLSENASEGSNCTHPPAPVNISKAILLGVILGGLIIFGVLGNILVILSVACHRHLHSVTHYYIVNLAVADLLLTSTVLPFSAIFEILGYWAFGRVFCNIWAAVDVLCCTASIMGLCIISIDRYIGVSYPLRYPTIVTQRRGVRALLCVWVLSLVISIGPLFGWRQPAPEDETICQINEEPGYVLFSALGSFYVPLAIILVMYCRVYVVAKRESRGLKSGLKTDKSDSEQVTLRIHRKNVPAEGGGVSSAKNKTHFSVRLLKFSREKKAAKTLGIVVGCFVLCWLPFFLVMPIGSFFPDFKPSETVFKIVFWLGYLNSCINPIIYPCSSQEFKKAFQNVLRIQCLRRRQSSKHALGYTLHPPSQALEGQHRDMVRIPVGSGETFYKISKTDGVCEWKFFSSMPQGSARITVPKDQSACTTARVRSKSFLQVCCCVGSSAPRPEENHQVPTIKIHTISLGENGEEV
# [3] = biological target: T3, 5-hydroxytryptamine receptor 1A (Homo sapiens, UniProt P08908); assay: Displacement of [3H]8-OH-DPAT from human cloned 5HT1A receptor expressed in human HeLa cells; assay type: cell-based
# T3 sequence (P08908 whole entry): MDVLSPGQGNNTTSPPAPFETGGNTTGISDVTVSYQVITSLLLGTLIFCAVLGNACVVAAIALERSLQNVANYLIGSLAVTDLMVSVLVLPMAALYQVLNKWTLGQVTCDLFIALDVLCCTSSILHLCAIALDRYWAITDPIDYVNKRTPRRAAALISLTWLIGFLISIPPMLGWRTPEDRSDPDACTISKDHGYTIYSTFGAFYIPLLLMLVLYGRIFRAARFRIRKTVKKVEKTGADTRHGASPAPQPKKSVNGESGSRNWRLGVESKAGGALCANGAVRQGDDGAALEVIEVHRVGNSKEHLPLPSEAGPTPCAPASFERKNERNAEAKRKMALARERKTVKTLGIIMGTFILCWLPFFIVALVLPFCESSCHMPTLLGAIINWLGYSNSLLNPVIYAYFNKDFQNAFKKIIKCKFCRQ
# [4] = biological target: T4, Alpha-1D adrenergic receptor (Homo sapiens, UniProt P25100); assay: Displacement of [3H]prazosin from human cloned alpha1D adrenoceptor expressed in CHO cells; assay type: cell-based
# T4 sequence (P25100 whole entry): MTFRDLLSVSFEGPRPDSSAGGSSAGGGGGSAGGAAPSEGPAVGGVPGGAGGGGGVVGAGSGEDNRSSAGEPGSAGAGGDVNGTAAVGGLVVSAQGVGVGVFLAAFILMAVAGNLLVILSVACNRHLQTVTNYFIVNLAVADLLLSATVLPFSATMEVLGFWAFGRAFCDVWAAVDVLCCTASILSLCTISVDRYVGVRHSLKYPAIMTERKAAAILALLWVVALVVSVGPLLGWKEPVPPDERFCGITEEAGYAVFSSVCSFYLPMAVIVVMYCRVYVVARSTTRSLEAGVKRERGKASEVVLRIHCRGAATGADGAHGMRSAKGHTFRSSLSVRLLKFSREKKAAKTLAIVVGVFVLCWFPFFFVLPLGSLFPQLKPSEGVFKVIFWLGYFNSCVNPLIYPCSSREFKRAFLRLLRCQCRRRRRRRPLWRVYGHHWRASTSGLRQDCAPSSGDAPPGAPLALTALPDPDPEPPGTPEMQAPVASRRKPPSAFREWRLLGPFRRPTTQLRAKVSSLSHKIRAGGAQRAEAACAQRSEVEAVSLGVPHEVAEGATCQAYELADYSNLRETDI
# Outline: (§1)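 [3H]prazosin binding to cloned human α1-adrenoceptor subtypes expressed in CHO cell membranes. Affinity reported as pKi for each subtype.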
# [5] = biological target: T5, Alpha-1A adrenergic receptor (Homo sapiens, UniProt P35348); assay: Displacement of [3H]prazosin from human cloned alpha1A adrenoceptor expressed in CHO cells; assay type: cell-based; outline: as §1
# T5 sequence (P35348 whole entry): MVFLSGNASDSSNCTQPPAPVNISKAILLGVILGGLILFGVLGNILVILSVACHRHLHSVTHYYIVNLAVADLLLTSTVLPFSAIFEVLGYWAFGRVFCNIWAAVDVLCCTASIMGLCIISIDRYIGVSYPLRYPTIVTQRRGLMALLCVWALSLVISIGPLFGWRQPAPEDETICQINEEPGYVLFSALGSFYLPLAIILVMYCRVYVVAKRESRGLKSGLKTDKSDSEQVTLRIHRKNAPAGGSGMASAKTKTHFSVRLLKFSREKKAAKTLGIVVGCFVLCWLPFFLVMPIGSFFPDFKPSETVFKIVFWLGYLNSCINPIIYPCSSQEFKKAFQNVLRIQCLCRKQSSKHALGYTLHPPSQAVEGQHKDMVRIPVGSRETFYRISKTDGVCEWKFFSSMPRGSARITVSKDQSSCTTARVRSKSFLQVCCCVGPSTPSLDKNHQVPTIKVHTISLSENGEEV
# [6] = tested on: PC-3; assay: Cytotoxicity against human PC3 cells after 48 hrs by SRB assay; assay type: functional; details: for GI50 / TGI / CC50: PC-3, 48 h; for CC50: read-out: LC50 (the source's name)
# Outline: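 PC-3 human prostate cancer cells. Growth measured by sulforhodamine B staining following the NCI protocol. […] Values are means of quadruplicate determinations ± standard error (n = 5).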
SMILES,pKb [1],pKb [2],Ki [3],Ki [4],Ki [5],GI50 [6],TGI [6],CC50 [6],Activity [6]
c1ccc(OCCNC[C@@H]2CO[C@@H](c3ccccc3)CO2)cc1 (relative stereo),6.56,7,0.148 µM,> 1 µM,0.537 µM,177 µM,252 µM,> 300 µM,–
COc1ccccc1OCCNC[C@@H]1COC[C@H](c2ccccc2)O1 (relative stereo),7.2,6.57,0.00417 µM,0.0437 µM,0.2 µM,79 µM,158 µM,251 µM,–
c1ccc(OCCNC[C@@H]2COC(c3ccccc3)(c3ccccc3)CO2)cc1,7.19,6.15,0.0372 µM,0.126 µM,0.224 µM,9.9 µM,19.4 µM,45.2 µM,–
COc1cccc(OC)c1OCCNC[C@@H]1COC[C@@H](c2ccccc2)O1 (relative stereo),7.11,5.8,0.417 µM,> 1 µM,> 1 µM,112 µM,199 µM,288 µM,–
c1ccc(OCCNC[C@@H]2COCC(c3ccccc3)(c3ccccc3)O2)cc1,7.6,6.93,0.000589 µM,0.00363 µM,0.17 µM,1 µM,3.9 µM,6.2 µM,–
COc1ccccc1OCCNC[C@@H]1CO[C@H](c2ccccc2)CO1 (relative stereo),6.84,6.47,0.00347 µM,0.0162 µM,0.437 µM,199 µM,251 µM,> 300 µM,–
COc1cccc(OC)c1OCCNC[C@@H]1COCC(c2ccccc2)(c2ccccc2)O1,7.22,6.71,0.00141 µM,0.0661 µM,0.339 µM,25.1 µM,31.6 µM,35 µM,–
COc1cccc(OC)c1OCCNC[C@@H]1COC[C@H](c2ccccc2)O1 (relative stereo),6.55,6.42,> 1 µM,> 1 µM,0.468 µM,79.4 µM,178 µM,282 µM,–
c1ccc(OCCNC[C@@H]2COC[C@H](c3ccccc3)O2)cc1 (relative stereo),6.77,6.72,0.0537 µM,0.0724 µM,> 1 µM,158 µM,223 µM,281 µM,–
COc1cccc(OC)c1OCCNC[C@@H]1COC(c2ccccc2)(c2ccccc2)CO1,7.38,6.08,0.229 µM,0.17 µM,0.0891 µM,19.9 µM,31.6 µM,40 µM,–
c1ccc(OCCNC[C@@H]2CO[C@H](c3ccccc3)CO2)cc1 (relative stereo),7.05,6.89,0.0257 µM,0.355 µM,> 1 µM,190 µM,239 µM,> 300 µM,–
COc1ccccc1OCCNC[C@@H]1CO[C@@H](c2ccccc2)CO1 (relative stereo),7.48,7.1,0.0389 µM,0.0977 µM,0.158 µM,30.1 µM,–,–,inactive
COc1cccc(OC)c1OCCNC[C@@H]1CO[C@H](c2ccccc2)CO1 (relative stereo),6.08,5.96,0.257 µM,> 1 µM,> 1 µM,199 µM,251 µM,> 300 µM,–
COc1cccc(OC)c1OCCNC[C@@H]1CO[C@@H](c2ccccc2)CO1 (relative stereo),7.26,7.21,0.234 µM,> 1 µM,0.513 µM,29 µM,–,–,inactive
c1ccc(OCCNC[C@@H]2COC[C@@H](c3ccccc3)O2)cc1 (relative stereo),6.38,7.21,0.0525 µM,0.155 µM,0.407 µM,158 µM,223 µM,> 300 µM,–
COc1ccccc1OCCNC[C@@H]1COC(c2ccccc2)(c2ccccc2)CO1,7.71,6.37,0.00759 µM,0.102 µM,0.0741 µM,7.8 µM,16.1 µM,35.8 µM,–
COc1ccccc1OCCNC[C@@H]1COCC(c2ccccc2)(c2ccccc2)O1,8.32,6.65,0.000661 µM,0.00115 µM,0.0275 µM,6.3 µM,15.4 µM,35.1 µM,–
COc1ccccc1OCCNC[C@@H]1COC[C@@H](c2ccccc2)O1 (relative stereo),7.83,7.22,0.00603 µM,0.0316 µM,0.0871 µM,199 µM,251 µM,> 300 µM,–
